# In ChEMBL document CHEMBL1156792, “Application of the dipeptidyl peptidase IV (DPPIV/CD26) based prodrug approach to different amine-containing drugs” (J Med Chem, 2010):
# Peptide text beside a SMILES is read from it. * marks the point of attachment. X2 = OC[C@H]1O[C@@H](n2cnc3c(N*)ncnc32)[C@@H](O)[C@@H]1O; X1 = O=c1nc(N*)ccn1[C@@H]1O[C@H](CO)[C@@H](O)[C@@H]1O
# Assays:
# HeLa = experiment: Cytotoxicity against human HeLa cells assessed as inhibition of cell proliferation after 48 hrs; format: functional, cell-based
# [1] = Solubility in water; format: physicochemical
# Outline: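 Excess solid was suspended in deionized water, sonicated 10 min at room temperature, equilibrated overnight at room temperature and centrifuged. Supernatant was diluted into a five-point standard curve range. Concentration came from HPLC peak area against a DMSO-dissolved standard of known concentration.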
# L1210 = experiment: Cytotoxicity against mouse L1210 cells assessed as inhibition of cell proliferation after 48 hrs; format: functional, cell-based; details: L1210, 48 h
# Outline: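 L1210 cells were seeded at (5–7.5) × 10⁴ cells/well in 200 μL wells with compound. Cell number was counted by Coulter counter after 48 h. IC₅₀ is the concentration inhibiting proliferation by 50%.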
# CCRF-CEM = experiment: Cytotoxicity against human CEM cells assessed as inhibition of cell proliferation after 48 hrs; format: functional, cell-based
# [2] = Stability assessed as 6-aminoquinoline formation in human recombinant CD26 measured within 4 hrs; format: ADME
# Outline: (§1)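 Prodrug (50 μM) in PBS with 0.1% DMSO was incubated at 37 °C with purified CD26 (1.5 mU) or 20% human or bovine serum in PBS. Samples taken at time points were quenched in cold methanol on ice, centrifuged at 4 °C and analyzed by RP-8 HPLC. Buffer A was 50 mM NaH₂PO₄ with 5 mM heptanesulfonic acid, pH 3.2; buffer B was acetonitrile.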
# Serum [3] = experiment: Stability in 20 % human serum assessed as 6-aminoquinoline formation within 4 hrs; format: ADME, cell-free; outline: as §1
# Serum [4] = experiment: Stability in 20 % bovine serum assessed as 6-aminoquinoline formation within 4 hrs; format: ADME, cell-free, Bos taurus; details: cattle; outline: as §1
# Serum [5] = experiment: Stability in 20 % bovine serum assessed as 6-aminoquinoline formation after 2 hrs; format: ADME, cell-free, Bos taurus; details: cattle; outline: as §1
# Serum [6] = experiment: Stability in 20 % human serum assessed as 6-aminoquinoline formation after 2 hrs; format: ADME, cell-free; outline: as §1
# Human alphaherpesvirus 1 [7] = experiment: Antiviral activity against HSV1 KOS infected in HEL cells assessed as inhibition of virus-induced cytopathicity in presence of vildagliptin; format: functional, organism-based; details: Human alphaherpesvirus 1, KOS
# Outline: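 HEL cells were infected with HSV-1 (KOS) at 100 CCID₅₀/mL with compound. The CD26 inhibitor vildagliptin (20 μM) was added once at the start of infection.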
# Dipeptidyl peptidase 4 = Dipeptidyl peptidase 4 (Homo sapiens, UniProt P27487); experiment: Inhibition of human DPP4 from human Caco-2 cells; format: cell-based
# Vaccinia virus [8] = experiment: Antiviral activity against Vaccinia virus Lederle infected in HEL cells assessed as inhibition of virus-induced cytopathicity in presence of vildagliptin; format: functional, organism-based; details: Orthopoxvirus vaccinia
# Vaccinia virus [9] = experiment: Antiviral activity against Vaccinia virus Lederle infected in HEL cells assessed as inhibition of virus-induced cytopathicity; format: functional, organism-based; details: Orthopoxvirus vaccinia
# Human alphaherpesvirus 1 [10] = experiment: Antiviral activity against HSV1 KOS infected in HEL cells assessed as inhibition of virus-induced cytopathicity; format: functional, organism-based; details: Human alphaherpesvirus 1, KOS
# Outline: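 HEL cell cultures in 96-well plates were infected with HSV-1 (KOS) at 100 CCID₅₀/mL in the presence or absence of compound.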
# [11] = test system: Human immunodeficiency virus 1; experiment: Antiviral activity against HIV1 3B infected in human CEM cells assessed as inhibition of virus-induced cytopathicity; format: functional, organism-based; details: Human immunodeficiency virus 1, 3B, CCRF-CEM
# Outline: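 CEM cells (~4.5 × 10⁵/mL) were infected with HIV-1 IIIB at 100 CCID₅₀/mL and exposed to compound dilutions (final 0.62–2000 μM) at 37 °C. Giant cell formation was scored microscopically after 4–5 days. EC₅₀ is the concentration preventing syncytium formation by 50%.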
# Chain of Dipeptidyl peptidase 4 (P27487 whole entry): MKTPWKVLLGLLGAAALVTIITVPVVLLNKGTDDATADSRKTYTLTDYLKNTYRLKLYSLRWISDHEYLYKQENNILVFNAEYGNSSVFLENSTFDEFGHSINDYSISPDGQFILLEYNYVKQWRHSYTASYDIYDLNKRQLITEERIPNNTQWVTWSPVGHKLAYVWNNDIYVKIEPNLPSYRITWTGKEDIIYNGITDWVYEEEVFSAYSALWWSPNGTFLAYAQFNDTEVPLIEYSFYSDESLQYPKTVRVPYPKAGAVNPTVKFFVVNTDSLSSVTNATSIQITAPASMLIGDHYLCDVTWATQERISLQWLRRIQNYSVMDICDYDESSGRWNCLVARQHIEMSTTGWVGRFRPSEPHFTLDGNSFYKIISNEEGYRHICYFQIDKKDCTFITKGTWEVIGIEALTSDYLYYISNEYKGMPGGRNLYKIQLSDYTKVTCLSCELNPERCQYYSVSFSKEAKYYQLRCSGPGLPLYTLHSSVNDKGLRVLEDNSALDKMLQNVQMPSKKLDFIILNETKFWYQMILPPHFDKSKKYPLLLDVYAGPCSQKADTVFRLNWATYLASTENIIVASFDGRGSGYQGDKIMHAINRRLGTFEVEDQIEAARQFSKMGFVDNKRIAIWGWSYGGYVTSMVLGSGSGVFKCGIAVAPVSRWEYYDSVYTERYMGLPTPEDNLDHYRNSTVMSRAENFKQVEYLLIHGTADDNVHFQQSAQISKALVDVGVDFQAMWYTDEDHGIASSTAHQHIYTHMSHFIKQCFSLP
compound,measurement,setting,value
Nc1ccn([C@@H]2O[C@H](CO)[C@@H](O)[C@@H]2O)c(=O)n1 [CYTARABINE],IC50,HeLa,0.26 µM
N[C@@H](CC(=O)O)C(=O)N1CCC[C@H]1C(=O)Nc1ccc2ncccc2c1,solubility,[1],47.8 mg/mL
CC(C)[C@H](N)C(=O)N1CCC[C@H]1C(=O)N[C@H](C(=O)N1CCC[C@H]1C(=O)Nc1ccn([C@@H]2O[C@H](CO)[C@@H](O)[C@@H]2O)c(=O)n1)C(C)C (H-VPVP-X1),IC50,L1210,0.1 µM
same,IC50,CCRF-CEM,0.057 µM
same,Activity,[2],80%
same,IC50,HeLa,0.63 µM
same,Activity,Serum [3],80%
same,Activity,Serum [4],80%
Nc1ccc2ncccc2c1,solubility,[1],7.01 mg/mL
Cc1cn([C@@H]2O[C@H](CO[Si](C)(C)C(C)(C)C)[C@@]3(OS(=O)(=O)C=C3N)[C@H]2O[Si](C)(C)C(C)(C)C)c(=O)nc1NC(=O)[C@@H]1CCCN1C(=O)[C@@H](NC(=O)[C@@H]1CCCN1C(=O)[C@@H](N)C(C)C)C(C)C,Activity,Serum [5],40%
same,Activity,Serum [6],20%
CC(C)[C@H](N)C(=O)N[C@@H](C)C(=O)N[C@H](C(=O)N1CCC[C@H]1C(=O)Nc1ccn([C@@H]2O[C@H](CO)[C@@H](O)[C@@H]2O)c(=O)n1)C(C)C (H-VAVP-X1),IC50,L1210,0.082 µM
same,IC50,CCRF-CEM,0.05 µM
same,IC50,HeLa,0.56 µM
Nc1ncnc2c1ncn2[C@@H]1O[C@H](CO)[C@@H](O)[C@@H]1O [VIDARABINE],EC50,Human alphaherpesvirus 1 [7],42 µM
same,IC50,Dipeptidyl peptidase 4,0.062 µM
same,EC50,Vaccinia virus [8],10 µM
same,EC50,Vaccinia virus [9],8.3 µM
same,EC50,Human alphaherpesvirus 1 [10],35 µM
CC(C)[C@H](N)C(=O)N1CCC[C@H]1C(=O)N[C@H](C(=O)N1CCC[C@H]1C(=O)Nc1ncnc2c1ncn2[C@@H]1O[C@H](CO)[C@@H](O)[C@@H]1O)C(C)C (H-VPVP-X2),solubility,[1],34.7 mg/mL
same,EC50,Human alphaherpesvirus 1 [7],238 µM
same,EC50,Vaccinia virus [8],135 µM
same,EC50,Vaccinia virus [9],16 µM
same,EC50,Human alphaherpesvirus 1 [10],54 µM
CC(C)[C@H](N)C(=O)N1CCC[C@H]1C(=O)Nc1ccc2ncccc2c1,solubility,[1],33.2 mg/mL
CC(C)(C)[Si](C)(C)OC[C@H]1O[C@@H](n2ccc(N)nc2=O)[C@@H](O)[C@@H]1O[Si](C)(C)C(C)(C)C,EC50,[11],0.07 µM
